Compound activity from PubChem.
Rows were chosen to be rich in hits. Some 3.7% of all compounds tested hit in one or more screens of this group.
Kir21 inh = inhibitors of mouse Kir2.1 inward-rectifier potassium channel | Inward rectifier potassium channel 2 (Mus musculus), P35561 | HEK293-Kir2.1, FluxOR thallium flux fluorescence; active compounds read low | B-score at 10 µM | 0.85% of 310,000 active | AID 1672, 2009;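 active = fluorescence ratio B-score at or below minus 3 SD of library scores, with starting-brightness B-score within 2 SD, cut at about -4.2 in these data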;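 also: channel flux triggered by added potassium and thallium sulfate stimulus; B-score of peak minus minimum fluorescence over baseline after thallium stimulus; more negative B-score means stronger Kir2.1 block with less thallium influx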
KCNK9 block = KCNK9 potassium channel inhibitors, primary screen, HEK293 cells, thallium flux; Potassium channel subfamily K member 9 (Homo sapiens), Q9NPC2; FluxOR thallium flux fluorescence; active compounds read low; B-score at 10 µM; 1.2% of 310,000 active;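 active = ratio B-score over 3 SD below the library mean, with starting fluorescence within 5 SD of its mean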;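 also: negative B-score means less thallium flux so channel inhibition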
Target sequence (Q9NPC2 whole entry, looked up): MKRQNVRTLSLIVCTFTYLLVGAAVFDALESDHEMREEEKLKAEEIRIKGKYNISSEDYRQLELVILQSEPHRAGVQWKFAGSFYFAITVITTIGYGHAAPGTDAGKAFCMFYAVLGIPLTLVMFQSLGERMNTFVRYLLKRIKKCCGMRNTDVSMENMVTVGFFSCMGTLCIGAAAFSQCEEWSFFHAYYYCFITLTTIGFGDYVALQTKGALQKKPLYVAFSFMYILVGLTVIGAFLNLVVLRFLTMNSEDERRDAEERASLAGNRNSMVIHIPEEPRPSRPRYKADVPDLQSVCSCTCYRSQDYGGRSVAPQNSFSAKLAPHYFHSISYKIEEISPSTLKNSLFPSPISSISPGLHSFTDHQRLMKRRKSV
KCNQ1 inh = inhibitors of human KCNQ1 channel, primary screen, cell-based, thallium flux, high-throughput | CHO-K1 KCNQ1, FluxOR thallium flux fluorescence; active compounds read high | B-score at 10 µM | 1.3% of 310,000 active | AID 2642, 2010;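 active = compounds whose thallium flux B-score, printed positive for inhibition, exceeds three library SD while starting fluorescence stays within three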;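 also: channel opened by potassium depolarization with thallium stimulus after 20 min compound exposure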
hERG rescue = hERG rescue from dofetilide block, primary screen, cell-based, CHO-hERG, FluxOR thallium flux, dofetilide IC70 | 0.51% of 310,000 active | activation (rescue from dofetilide block), less the hit threshold, % at 10 µM | AID 1511, 2009 | Voltage-gated inwardly rectifying potassium channel KCNH2 (Homo sapiens), Q12809 | dofetilide IC70 present;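 active = activation above the mean of controls blocked by dofetilide plus 5 SD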;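 also: thallium influx through hERG after potassium depolarization seen as dye fluorescence rise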
KCNQ1 pot = potentiators or activators of KCNQ1 channel, primary screen, cell-based, thallium flux, high-throughput | 0.35% of 310,000 active | CHO-K1 KCNQ1, thallium flux FluxOR fluorescence; active compounds read high | AID 2648, 2010 | Potassium voltage-gated channel subfamily KQT member 1 (Homo sapiens), P51787 | B-score at 10 µM;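 active = fluorescence ratio B-score, a plate-corrected score, at least three library SD, with initial intensity B-score within 5 SD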
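System: CHO-K1 cells stably expressing KCNQ1 / Medium: assay buffer for compound exposure, DMSO matched across wells / Reagent: thallium- and potassium-containing depolarizing buffer / Compound: one concentration, matched DMSO / Incubation: 20 min compound pretreatment at room temperature / Measured by: kinetic FluxOR fluorescence, 10 s baseline plus 110 s post-stimulus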
KCNK3 block = human KCNK3 channel inhibitors, primary screen, CHO cells, FluxOR thallium flux, B-score. Potassium channel subfamily K member 3 (Homo sapiens), O14649. B-score at 10 µM. FluxOR fluorescence; active compounds read low. AID 602410, 2012. 0.84% of 340,000 active;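 active = B-score under library mean minus 4 SD, starting fluorescence ratio at most library mean plus 5 SD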;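 also: more negative B-score means stronger inhibition of thallium flux through KCNK3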
KCNK9 block conf = KCNK9 potassium channel inhibitors, confirmation, HEK293 cells, thallium flux, duplicate; shares compounds with KCNK9 block; FluxOR thallium flux fluorescence; inhibition, % at 10 µM; 43% of 4,900 active; AID 492992, 2010;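 active = thallium signal inhibited by more than 5 SD of the compound-free buffer control wells, on both duplicate plates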;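 also: 0% = assay buffer control wells without compound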
Kir2-1 spec = mouse Kir2.1 channel inhibition, confirmation, selectivity assay for KCNK9 modulator project, cell-based, HEK293, thallium flux; inhibition, % at 10 µM; Kir2.1 cells, FluxOR thallium flux fluorescence; 4% of 4,900 active; shares compounds with KCNK9 block;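 active = thallium signal drop more than 5 SD beyond the mean of the no-compound control wells, seen in both duplicate plates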;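 also: signal is fluorescence rise after thallium addition divided by baseline fluorescence; plate controls were assay buffer only for no effect and full block by chlorpromazine control for full effect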
KCNK9 uninduced = thallium flux in non-induced HEK293 cells, confirmation, counter-screen for KCNK9 inhibitor project, cell-based, second counter screen, non-induced KCNK9-HEK293 | shares compounds with KCNK9 block | FluxOR thallium flux | inhibition, % at 10 µM | 40% of 4,900 active;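 active = thallium signal drop beyond 5 SD of the untreated control mean, on both duplicate plates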;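 also: plate controls were buffer only IC0 wells for no effect and SID17386958 at its maximal inhibitory level for full effect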
Active calls of the source: *; i = inactive; · = no result shown.

SMILES	Kir21 inh	KCNK9 block	KCNQ1 inh	hERG rescue	KCNQ1 pot	KCNK3 block	KCNK9 block conf	Kir2-1 spec	KCNK9 uninduced
Cc1nc(SCC(=O)NCC2CCCO2)c2cc(-c3ccccc3)sc2n1 (stereo not drawn)	·	·	·	·	·	i	·	·	·
O=c1cc(/C=C/c2ccccc2)oc2c1ccc1ccccc12	-0.44	-8.3*	i	-15	i	i	i	i	i
Cc1cc(=O)[nH]c(SCC(=O)N2CCCC(C)C2)n1 (stereo not drawn)	4.2	i	i	-1	i	i	·	·	·
COC(=O)c1c(NS(=O)(=O)c2ccc3ccccc3c2)sc2c1CCCC2	0.67	i	i	17*	33*	i	i	i	i
Cc1cccn2c(=O)c(C(=O)NCCCN3CC(C)CC(C)C3)c(O)nc12 (stereo not drawn)	2.2	i	i	-16	i	i	·	·	·
CC12CCC(C(=O)NCCc3ccccc3)(OC1=O)C2(C)C (stereo not drawn)	1.9	i	i	-2	i	i	i	i	i
CCOC(=O)c1cc2c(ccn2C)n1CC(=O)N(C)C	0.57	i	i	-11	i	i	·	·	·
C=CCc1ccc(O)c(-c2cc(CC=C)ccc2O)c1	-4.1	-17*	i	-12	i	i	62%*	i	i
Cc1ccc(SCc2cc(=O)[nH]c(Nc3nc(C)c4ccccc4n3)n2)cc1	-0.67	i	i	-6	i	i	i	i	i
O=S(=O)(c1cccc(Br)c1)N1CCN(CCc2ccccc2)CC1	0.38	i	i	-12	i	i	i	i	i
COc1ccccc1CNC(=O)COC(=O)CSc1ccc(Cl)cc1	0.18	i	i	-7	i	i	·	·	·
CCN(C1CCCCC1)S(=O)(=O)c1cc(C)ccc1OC	-2.2	i	i	-17	i	i	·	·	·
Cc1ccc(N2C(=O)c3ccccc3C2Nc2ccc(S(=O)(=O)N3CCOCC3)cc2)nc1 (stereo not drawn)	0.53	i	i	-10	i	i	·	·	·
COc1cc(C)nc(N(Cc2ccccc2)S(=O)(=O)c2ccccc2)n1	0.15	-16*	i	-12	i	i	56%*	i	44%*
Cc1ccc(-c2csc(N(CC3CCCO3)C(=O)c3ccco3)n2)cc1 (stereo not drawn)	0.91	-8.6*	i	-12	i	i	43%*	i	34%*
Cc1ccc([N+](=O)[O-])c(OCCN2CCC(Cc3ccccc3)CC2)c1	-1.6	i	i	-29	i	i	i	i	i
Cc1ccc(CN2C(=O)C(C)Nc3ncnc(N4CCN(c5ccccn5)CC4)c32)cc1 (stereo not drawn)	-0.79	i	i	-24	i	i	·	·	·
O=[N+]([O-])c1ccc(COc2cccc(CNc3ccc(F)cc3)c2)cc1	-0.03	-8.3*	6*	-2	i	i	41%*	i	i
CN(CC(=O)Nc1ccc(Cl)c(Cl)c1)C(=O)C1CCC1	·	·	·	·	·	i	·	·	·
CCOc1ccc(-c2nnc3ccc(SCC(=O)Nc4nc5ccc(C)cc5s4)nn23)cc1	-0.33	-11*	i	-12	i	i	70%*	i	i
C/C(=N\Nc1ncc(Cl)cc1Cl)c1ccccn1	-2.8	-10*	11*	-29	i	i	50%*	i	36%*
COC(=O)CSc1nc(-c2ccccc2)cc(-c2ccco2)c1C#N	0.67	-8.9*	i	-2	i	i	31%*	i	28%*
CN(CC(=O)NCC1CCCCC1)CC(=O)Nc1ccccc1Br	·	·	·	·	·	i	·	·	·
O=C(CCl)N1CCN(S(=O)(=O)c2ccc3c(c2)CCC3)CC1	·	·	·	·	·	i	·	·	·
Cc1cccc(NCc2ccc(O)c3ncccc23)c1C	0.55	i	i	-10	i	i	·	·	·
SMILES	Kir21 inh	KCNK9 block	KCNQ1 inh	hERG rescue	KCNQ1 pot	KCNK3 block	KCNK9 block conf	Kir2-1 spec	KCNK9 uninduced
COc1cc([N+](=O)[O-])ccc1NC(=S)NNC(=O)c1ccc2c(c1)OCO2	1.1	i	10*	-11	i	i	i	i	i
COC(=O)c1cccc(NC(=O)CCc2c(C)noc2C)c1	·	·	·	·	·	i	·	·	·
CNS(=O)(=O)c1ccc(CNC[C@H]2O[C@@H](n3cnc(C(N)=O)n3)[C@H](O)[C@@H]2O)cc1	·	·	·	·	·	i	·	·	·
O=C(CSc1nc2ccccc2c2c1CCCC2)N1CCOCC1	-0.99	i	i	-13	i	i	i	i	i
Cc1ccc(SCc2cc(=O)[nH]c(/N=C(\N)Nc3ccc(C)c(C)c3)n2)cc1	-0.11	i	i	-9	i	i	i	i	i
COc1ccc(CCCc2nnc(SCC(=O)Nc3cccc(C)c3)o2)cc1	-0.16	i	i	-4	i	i	i	i	i
CC(C)CNC(=O)CSc1nnc(-c2ccc(Cl)cc2)n1N	-0.03	i	i	-10	i	i	·	·	·
Cc1ccc(S(=O)(=O)NCCC(=O)Nc2cc(S(=O)(=O)N(C)C)ccc2C)cc1C	-0.4	i	i	-5	i	i	·	·	·
CCOc1nc(-c2ccccc2)c2cc(Br)ccc2n1	0	i	i	-5	i	i	·	·	·
CCN(CC)C(=O)c1ccc(COc2ccccc2Cl)cc1	0.03	-8.7*	i	-10	i	i	36%*	i	24%*
